Published values pooled from the literature.
Compare with care: the assays were run in different laboratories.
Cell line: HepG2
Effect on: cell growth or viability

CC(C)(C)CC(C)(C)Nc1c(-c2cccc(C#N)c2)nc2ncccn12  viability (MTT; 25 µM, 48 h): 74.5%
COC1=CC(c2ccco2)=NC1=Cc1ccc(CCCCCCCCCC(C)O)[nH]1 (centres unmarked)  IC50: > 100 µM
CNc1cccc2cc(C(=O)NCc3ccc(C(=O)O)cc3)c(=O)[nH]c12  cell death (CCK-8; 50 µM, 48 h): 18%
COc1ccc2c(c1)c1c(n2CO)CN2CCc3cc(OC)c(OCc4ccc(F)cc4)cc3C2C1 (centres unmarked)  viability (20 µM, 24 h): 104%
COc1ccc(CCN2CCC(Nc3nc4ccccc4n3Cc3ccc(F)cc3)CC2)cc1  viability (resazurin; 1 µM, 24 h): 113%
COc1ccc2c(c1)c1c(n2CO)CN2CCc3cc(OCc4ccccc4)c(OC)cc3C2C1 (centres unmarked)  viability (20 µM, 24 h): 88.9%
COc1cc2[nH]c(C)c(-c3ccc(Oc4cccc(OC(F)(F)F)c4)cc3)c(=O)c2cc1Cl  IC50 (resazurin): > 10 µM
CC(=O)OC1c2c(ccc3ccc(=O)oc23)OC(C)(C)C1OC(=O)C(C)(O)C(C)O (centres unmarked)  IC50 (WST-1): 24.4 µM
N=C(N)c1ccc(OCCCCCOc2ccc(C(=N)N)cc2)cc1  CC50 (MTS; 24 h): > 20 µM
CC1(C)CC[C@]2(C)CC[C@]3(C)[C@H]4CC=C5[C@@H](CC[C@H](O)C5(C)C)[C@]4(C)CC[C@@]3(C)[C@@H]2C1  IC50 (WST-1): 50.9 µM
COC1=CC(c2ccc[nH]2)=NC1=Cc1ccc(CCCCCCCCCCO)[nH]1  IC50: 11.4 µM
CNc1cccc2cc(C(=O)NCCc3cccc(C(=O)O)c3)c(=O)[nH]c12  cell death (CCK-8; 50 µM, 48 h): 15%
CCCCCCn1c(-c2cccc(Cl)c2)n[nH]c1=S  viability (resazurin; 1 µM, 24 h): 87%
Cc1[nH]c2ccc(F)cc2c(=O)c1-c1ccc(Oc2ccc(OC(F)(F)F)cc2)nc1  IC50 (resazurin): > 10 µM
CCc1ccc(C2=NC(=Cc3ccc(CCCCCCCCCC(C)O)[nH]3)C(OC)=C2)[nH]1 (centres unmarked)  IC50: 1.76 µM
COc1cc2c(cc1OCc1ccccc1F)C1Cc3c(n(CO)c4ccccc34)CN1CC2 (centres unmarked)  viability (10 µM, 24 h): 109%
COc1cc2[nH]c(C)c(-c3ccc(Oc4ccc(C(F)(F)F)cn4)cc3)c(=O)c2cc1Cl  IC50 (resazurin): > 10 µM
OC(c1cc(C(F)(F)F)nc2c(C(F)(F)F)cccc12)C1CCCCN1 (centres unmarked)  IC50: 11 µM
Cc1[nH]c2ccc(Cl)cc2c(=O)c1-c1ccc(Oc2ccc(OC(F)(F)F)cc2)nc1  IC50 (resazurin): > 10 µM
COc1ccc2c(c1)c1c(n2CO)CN2CCc3cc(OC)c(OCC(F)(F)F)cc3C2C1 (centres unmarked)  viability (10 µM, 24 h): 96.6%
Cc1[nH]c2ccccc2c(=O)c1-c1ccc(Oc2ccc(OC(F)(F)F)cc2)nc1  IC50 (resazurin): > 10 µM
C/C=C(/C)C(=O)O[C@@H]1[C@H](OC(C)=O)c2c(ccc3ccc(=O)oc23)OC1(C)C  IC50 (WST-1): 50.9 µM
COc1cccc2c1C(=O)c1c(O)c3c(c(O)c1C2=O)C[C@@](O)(C(=O)CO)C[C@@H]3O[C@H]1C[C@H](N)[C@H](O)[C@H](C)O1  viability (MTT; 25 µM, 48 h): 31.4%
